Assay results published in ChEMBL document CHEMBL4339190, “2,6-Disubstituted imidazo[2,1-b][1,3,4]thiadiazole derivatives as potent staphylococcal biofilm inhibitors” (Eur J Med Chem, 2019).

System: Staphylococcus aureus
Assay: Antimicrobial activity against Staphylococcus aureus ATCC 25923 assessed as growth inhibition of planktonic forms incubated for 24 hrs
Format: organism-based
Conditions: in vitro
Procedure, shortened: (§1)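 Broth microdilution in tryptic soy broth. Two-fold series 100 to 0.75 μg/mL made from a 1 mg/mL stock in 0.9% NaCl. Inoculum ~10⁶ cfu/mL taken from a 24 h culture, 37 °C 24 h.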

SMILES	MIC [µg/mL]
FC(F)(F)c1ccc(-c2cn3nc(-c4c[nH]c5ccc(Cl)cc45)sc3n2)cc1	> 100
Br.COc1cccc(-c2cn3nc(-c4c[nH]c5ccc(Cl)cc45)sc3n2)c1	> 100
O=[N+]([O-])c1ccc(-c2cn3nc(-c4c[nH]c5ccccc45)sc3n2)cc1	> 100
Br.COc1ccc(OC)c(-c2cn3nc(-c4c[nH]c5ccc(Br)cc45)sc3n2)c1	> 100
Br.COc1ccc(OC)c(-c2cn3nc(-c4cn(C)c5ccc(Br)cc45)sc3n2)c1	> 100
Br.Fc1ccc(-c2cn3nc(-c4c[nH]c5ccc(Cl)cc45)sc3n2)cc1	> 100
FC(F)(F)c1ccc(-c2cn3nc(-c4c[nH]c5ccc(Br)cc45)sc3n2)cc1	> 100
Br.Cn1cc(-c2nn3cc(-c4ccc(F)cc4)nc3s2)c2ccccc21	> 100
Br.Fc1ccc(-c2cn3nc(-c4c[nH]c5ccccc45)sc3n2)cc1	> 100

System: Escherichia coli
Assay: Antimicrobial activity against Escherichia coli ATCC 25922 assessed as growth inhibition of planktonic forms incubated for 24 hrs
Format: organism-based
Conditions: in vitro
Procedure, shortened: as §1

SMILES	MIC [µg/mL]
FC(F)(F)c1ccc(-c2cn3nc(-c4c[nH]c5ccc(Cl)cc45)sc3n2)cc1	> 100
Br.COc1cccc(-c2cn3nc(-c4c[nH]c5ccc(Cl)cc45)sc3n2)c1	> 100
O=[N+]([O-])c1ccc(-c2cn3nc(-c4c[nH]c5ccccc45)sc3n2)cc1	> 100
Br.COc1ccc(OC)c(-c2cn3nc(-c4c[nH]c5ccc(Br)cc45)sc3n2)c1	> 100
Br.COc1ccc(OC)c(-c2cn3nc(-c4cn(C)c5ccc(Br)cc45)sc3n2)c1	> 100
Br.Fc1ccc(-c2cn3nc(-c4c[nH]c5ccc(Cl)cc45)sc3n2)cc1	> 100
FC(F)(F)c1ccc(-c2cn3nc(-c4c[nH]c5ccc(Br)cc45)sc3n2)cc1	> 100
Br.Cn1cc(-c2nn3cc(-c4ccc(F)cc4)nc3s2)c2ccccc21	> 100
Br.Fc1ccc(-c2cn3nc(-c4c[nH]c5ccccc45)sc3n2)cc1	> 100

System: Pseudomonas aeruginosa
Assay: Antimicrobial activity against Pseudomonas aeruginosa ATCC 15442 assessed as growth inhibition of planktonic forms incubated for 24 hrs
Format: organism-based
Conditions: in vitro
Procedure, shortened: as §1

SMILES	MIC [µg/mL]
FC(F)(F)c1ccc(-c2cn3nc(-c4c[nH]c5ccc(Cl)cc45)sc3n2)cc1	> 100
Br.COc1cccc(-c2cn3nc(-c4c[nH]c5ccc(Cl)cc45)sc3n2)c1	> 100
O=[N+]([O-])c1ccc(-c2cn3nc(-c4c[nH]c5ccccc45)sc3n2)cc1	> 100
Br.COc1ccc(OC)c(-c2cn3nc(-c4c[nH]c5ccc(Br)cc45)sc3n2)c1	> 100
Br.COc1ccc(OC)c(-c2cn3nc(-c4cn(C)c5ccc(Br)cc45)sc3n2)c1	> 100
Br.Fc1ccc(-c2cn3nc(-c4c[nH]c5ccc(Cl)cc45)sc3n2)cc1	> 100
FC(F)(F)c1ccc(-c2cn3nc(-c4c[nH]c5ccc(Br)cc45)sc3n2)cc1	> 100
Br.Cn1cc(-c2nn3cc(-c4ccc(F)cc4)nc3s2)c2ccccc21	> 100
Br.Fc1ccc(-c2cn3nc(-c4c[nH]c5ccccc45)sc3n2)cc1	> 100

System: Staphylococcus epidermidis
Assay: Antibiofilm activity against Staphylococcus epidermidis ATCC 12228 incubated for 24 hrs by crystal violet-staining based assay
Format: functional
Conditions: not given
Procedure, shortened: (§2)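 Biofilm prevention: 0.5 McFarland inoculum (2.5 µL) in 100 µL TSB with 2% w/v glucose, compound present from the start over 100–0.1 µg/mL, 37 °C 24 h. Washed with PBS, stained 0.1% w/v crystal violet 30 min, eluted with 33% v/v acetic acid, read at 570 nm. BIC50 (50% inhibition versus untreated control) derived by linear regression; triplicate, repeated at least twice.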

SMILES	MBIC50 [µM]	inhibition
FC(F)(F)c1ccc(-c2cn3nc(-c4c[nH]c5ccc(Cl)cc45)sc3n2)cc1	24.5	Dose-dependent effect
Br.COc1cccc(-c2cn3nc(-c4c[nH]c5ccc(Cl)cc45)sc3n2)c1	32.7	Dose-dependent effect
O=[N+]([O-])c1ccc(-c2cn3nc(-c4c[nH]c5ccccc45)sc3n2)cc1	41.2	Dose-dependent effect
Br.COc1ccc(OC)c(-c2cn3nc(-c4c[nH]c5ccc(Br)cc45)sc3n2)c1	36.1	Dose-dependent effect
Br.COc1ccc(OC)c(-c2cn3nc(-c4cn(C)c5ccc(Br)cc45)sc3n2)c1	52.3	Dose-dependent effect
Br.Fc1ccc(-c2cn3nc(-c4c[nH]c5ccc(Cl)cc45)sc3n2)cc1	100.7	Dose-dependent effect
FC(F)(F)c1ccc(-c2cn3nc(-c4c[nH]c5ccc(Br)cc45)sc3n2)cc1	19.2	Dose-dependent effect
Br.Cn1cc(-c2nn3cc(-c4ccc(F)cc4)nc3s2)c2ccccc21	68.9	Dose-dependent effect
Br.Fc1ccc(-c2cn3nc(-c4c[nH]c5ccccc45)sc3n2)cc1	30.8	Dose-dependent effect

System: Staphylococcus aureus
Assay: Antibiofilm activity against Staphylococcus aureus ATCC 25923 incubated for 24 hrs by crystal violet-staining based assay
Format: functional
Conditions: not given
Procedure, shortened: as §2

SMILES	MBIC50 [µM]	inhibition
FC(F)(F)c1ccc(-c2cn3nc(-c4c[nH]c5ccc(Cl)cc45)sc3n2)cc1	9.7	Dose-dependent effect
Br.COc1cccc(-c2cn3nc(-c4c[nH]c5ccc(Cl)cc45)sc3n2)c1	31.6	Dose-dependent effect
O=[N+]([O-])c1ccc(-c2cn3nc(-c4c[nH]c5ccccc45)sc3n2)cc1	47.5	Dose-dependent effect
Br.COc1ccc(OC)c(-c2cn3nc(-c4c[nH]c5ccc(Br)cc45)sc3n2)c1	26.4	Dose-dependent effect
Br.COc1ccc(OC)c(-c2cn3nc(-c4cn(C)c5ccc(Br)cc45)sc3n2)c1	90.8	Dose-dependent effect
Br.Fc1ccc(-c2cn3nc(-c4c[nH]c5ccc(Cl)cc45)sc3n2)cc1	51.3	Dose-dependent effect
FC(F)(F)c1ccc(-c2cn3nc(-c4c[nH]c5ccc(Br)cc45)sc3n2)cc1	16.8	Dose-dependent effect
Br.Cn1cc(-c2nn3cc(-c4ccc(F)cc4)nc3s2)c2ccccc21	8.6	Dose-dependent effect
Br.Fc1ccc(-c2cn3nc(-c4c[nH]c5ccccc45)sc3n2)cc1	15.6	Dose-dependent effect

System: Escherichia coli
Assay: Antibiofilm activity against Escherichia coli ATCC 25922 assessed as inhibition of biofilm formation at 100 ug/ml incubated for 24 hrs by crystal violet-staining based assay
Format: functional
Conditions: ATCC 25922, 24 h

SMILES	inhibition at 100 µg/mL [%]
FC(F)(F)c1ccc(-c2cn3nc(-c4c[nH]c5ccc(Cl)cc45)sc3n2)cc1	< 15
Br.COc1cccc(-c2cn3nc(-c4c[nH]c5ccc(Cl)cc45)sc3n2)c1	< 15
O=[N+]([O-])c1ccc(-c2cn3nc(-c4c[nH]c5ccccc45)sc3n2)cc1	< 15
Br.COc1ccc(OC)c(-c2cn3nc(-c4c[nH]c5ccc(Br)cc45)sc3n2)c1	< 15
Br.COc1ccc(OC)c(-c2cn3nc(-c4cn(C)c5ccc(Br)cc45)sc3n2)c1	< 15
Br.Fc1ccc(-c2cn3nc(-c4c[nH]c5ccc(Cl)cc45)sc3n2)cc1	< 15
FC(F)(F)c1ccc(-c2cn3nc(-c4c[nH]c5ccc(Br)cc45)sc3n2)cc1	< 15
Br.Cn1cc(-c2nn3cc(-c4ccc(F)cc4)nc3s2)c2ccccc21	< 15
Br.Fc1ccc(-c2cn3nc(-c4c[nH]c5ccccc45)sc3n2)cc1	< 15

System: Staphylococcus epidermidis
Assay: Antimicrobial activity against Staphylococcus epidermidis ATCC 12228 assessed as growth inhibition of planktonic forms incubated for 24 hrs
Format: organism-based
Conditions: in vitro
Procedure, shortened: as §1

SMILES	MIC [µg/mL]
FC(F)(F)c1ccc(-c2cn3nc(-c4c[nH]c5ccc(Cl)cc45)sc3n2)cc1	> 100
Br.COc1cccc(-c2cn3nc(-c4c[nH]c5ccc(Cl)cc45)sc3n2)c1	> 100
O=[N+]([O-])c1ccc(-c2cn3nc(-c4c[nH]c5ccccc45)sc3n2)cc1	> 100
Br.COc1ccc(OC)c(-c2cn3nc(-c4c[nH]c5ccc(Br)cc45)sc3n2)c1	> 100
Br.COc1ccc(OC)c(-c2cn3nc(-c4cn(C)c5ccc(Br)cc45)sc3n2)c1	> 100
Br.Fc1ccc(-c2cn3nc(-c4c[nH]c5ccc(Cl)cc45)sc3n2)cc1	> 100
FC(F)(F)c1ccc(-c2cn3nc(-c4c[nH]c5ccc(Br)cc45)sc3n2)cc1	> 100
Br.Cn1cc(-c2nn3cc(-c4ccc(F)cc4)nc3s2)c2ccccc21	> 100
Br.Fc1ccc(-c2cn3nc(-c4c[nH]c5ccccc45)sc3n2)cc1	> 100

System: Staphylococcus aureus
Assay: Antimicrobial activity against Staphylococcus aureus ATCC 6538 assessed as growth inhibition of planktonic forms incubated for 24 hrs
Format: organism-based
Conditions: in vitro
Procedure, shortened: as §1

SMILES	MIC [µg/mL]
FC(F)(F)c1ccc(-c2cn3nc(-c4c[nH]c5ccc(Cl)cc45)sc3n2)cc1	> 100
Br.COc1cccc(-c2cn3nc(-c4c[nH]c5ccc(Cl)cc45)sc3n2)c1	> 100
O=[N+]([O-])c1ccc(-c2cn3nc(-c4c[nH]c5ccccc45)sc3n2)cc1	> 100
Br.COc1ccc(OC)c(-c2cn3nc(-c4c[nH]c5ccc(Br)cc45)sc3n2)c1	> 100
Br.COc1ccc(OC)c(-c2cn3nc(-c4cn(C)c5ccc(Br)cc45)sc3n2)c1	> 100
Br.Fc1ccc(-c2cn3nc(-c4c[nH]c5ccc(Cl)cc45)sc3n2)cc1	> 100
FC(F)(F)c1ccc(-c2cn3nc(-c4c[nH]c5ccc(Br)cc45)sc3n2)cc1	> 100
Br.Cn1cc(-c2nn3cc(-c4ccc(F)cc4)nc3s2)c2ccccc21	> 100
Br.Fc1ccc(-c2cn3nc(-c4c[nH]c5ccccc45)sc3n2)cc1	> 100

System: Staphylococcus aureus
Assay: Antibiofilm activity against Staphylococcus aureus ATCC 6538 incubated for 24 hrs by crystal violet-staining based assay
Format: functional
Conditions: not given
Procedure, shortened: as §2

SMILES	MBIC50 [µM]	inhibition
FC(F)(F)c1ccc(-c2cn3nc(-c4c[nH]c5ccc(Cl)cc45)sc3n2)cc1	12.6	Dose-dependent effect
Br.COc1cccc(-c2cn3nc(-c4c[nH]c5ccc(Cl)cc45)sc3n2)c1	15.1	Dose-dependent effect
O=[N+]([O-])c1ccc(-c2cn3nc(-c4c[nH]c5ccccc45)sc3n2)cc1	20.2	Dose-dependent effect
Br.COc1ccc(OC)c(-c2cn3nc(-c4c[nH]c5ccc(Br)cc45)sc3n2)c1	16.5	Dose-dependent effect
Br.COc1ccc(OC)c(-c2cn3nc(-c4cn(C)c5ccc(Br)cc45)sc3n2)c1	8.9	Dose-dependent effect
Br.Fc1ccc(-c2cn3nc(-c4c[nH]c5ccc(Cl)cc45)sc3n2)cc1	24.2	Dose-dependent effect
FC(F)(F)c1ccc(-c2cn3nc(-c4c[nH]c5ccc(Br)cc45)sc3n2)cc1	13.3	Dose-dependent effect
Br.Cn1cc(-c2nn3cc(-c4ccc(F)cc4)nc3s2)c2ccccc21	17.9	Dose-dependent effect
Br.Fc1ccc(-c2cn3nc(-c4c[nH]c5ccccc45)sc3n2)cc1	13.4	Dose-dependent effect

System: Pseudomonas aeruginosa
Assay: Antibiofilm activity against Pseudomonas aeruginosa ATCC 15442 assessed as inhibition of biofilm formation at 100 ug/ml incubated for 24 hrs by crystal violet-staining based assay
Format: functional
Conditions: ATCC 15442, 24 h

SMILES	inhibition at 100 µg/mL [%]
FC(F)(F)c1ccc(-c2cn3nc(-c4c[nH]c5ccc(Cl)cc45)sc3n2)cc1	< 15
O=[N+]([O-])c1ccc(-c2cn3nc(-c4c[nH]c5ccccc45)sc3n2)cc1	< 15
Br.COc1ccc(OC)c(-c2cn3nc(-c4c[nH]c5ccc(Br)cc45)sc3n2)c1	< 15
Br.Fc1ccc(-c2cn3nc(-c4c[nH]c5ccc(Cl)cc45)sc3n2)cc1	< 15
FC(F)(F)c1ccc(-c2cn3nc(-c4c[nH]c5ccc(Br)cc45)sc3n2)cc1	< 15
Br.Cn1cc(-c2nn3cc(-c4ccc(F)cc4)nc3s2)c2ccccc21	< 15

System: Pseudomonas aeruginosa
Assay: Antibiofilm activity against Pseudomonas aeruginosa ATCC 15442 incubated for 24 hrs by crystal violet-staining based assay
Format: functional
Conditions: not given
Procedure, shortened: as §2

SMILES	MBIC50 [µM]	inhibition
Br.COc1cccc(-c2cn3nc(-c4c[nH]c5ccc(Cl)cc45)sc3n2)c1	29	Dose-dependent effect
Br.COc1ccc(OC)c(-c2cn3nc(-c4cn(C)c5ccc(Br)cc45)sc3n2)c1	28.5	Dose-dependent effect
Br.Fc1ccc(-c2cn3nc(-c4c[nH]c5ccccc45)sc3n2)cc1	47.4	Dose-dependent effect
